Reference: ChEMBL document CHEMBL1137710, “Synthesis and in vitro antitumor activity of new quinoxaline derivatives” (2009)

Tests used:
Type in all cases: functional
SNB-75 = assay: Growth inhibition of human SNB75 cells after 48 hrs by sulforhodamine B assay; settings: SNB-75, 48 h
In short: (§1)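 Run in the NCI 60-human-tumour-cell-line panel, tested over a 5-log dose range. Dose–response curves gave three values per cell line, each as a log10 molar concentration: GI50 (50% inhibition of net cell growth), TGI (total inhibition of net growth) and LC50 (50% net cell death). The mean graph midpoint is the arithmetic mean over all lines, with insensitive lines entered at the highest concentration tested.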

NCI-H23 = assay: Growth inhibition of human NCI-H23 cells after 48 hrs by sulforhodamine B assay; settings: NCI-H23, 48 h
In short: (§2)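 NCI 60-human-tumor-cell-line panel, with compounds tested over a 5-log dose range. Values are taken from dose-response curves as log10 molar concentrations: GI50 is 50% net growth inhibition, TGI is total growth inhibition, and LC50 is 50% net cell death.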

K562 = assay: Growth inhibition of human K562 cells after 48 hrs by sulforhodamine B assay; settings: K562, 48 h; in short: as §2
NCI/ADR-RES = assay: Growth inhibition of human NCI/ADR-RES cells after 48 hrs by sulforhodamine B assay; in short: as §2
Malme-3M = assay: Growth inhibition of human MALME-3M cells after 48 hrs by sulforhodamine B assay; in short: as §2
NCI-H226 = assay: Growth inhibition of human NCI-H226 cells after 48 hrs by sulforhodamine B assay; settings: NCI-H226, 48 h; in short: as §2
HL-60(TB) = assay: Growth inhibition of human HL-60(TB) cells after 48 hrs by sulforhodamine B assay; settings: HL-60, 48 h
In short: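 Tested only on compounds active in a three-line prescreen, in the NCI 60-human-tumour-cell-line panel over a 5-log dose range. Values come from dose–response curves as log10 molar GI50, the concentration inhibiting 50% net cell growth. Log10 TGI (total growth inhibition) and log10 LC50 (50% net cell death) were derived too. Mean graph midpoints include insensitive lines at the highest concentration tested.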

SR = assay: Growth inhibition of human SR cells after 48 hrs by sulforhodamine B assay; in short: as §1
DU-145 = assay: Growth inhibition of human DU145 cells after 48 hrs by sulforhodamine B assay; settings: DU-145, 48 h; in short: as §2
T47D = assay: Growth inhibition of human T47D cells after 48 hrs by sulforhodamine B assay; in short: as §1
HT-29 = assay: Growth inhibition of human HT-29 cells after 48 hrs by sulforhodamine B assay; settings: HT-29, 48 h; in short: as §2
EKVX = assay: Growth inhibition of human EKVX cells after 48 hrs by sulforhodamine B assay; in short: as §2
BT-549 = assay: Growth inhibition of human BT549 cells after 48 hrs by sulforhodamine B assay; settings: BT-549, 48 h; in short: as §2
LOX IMVI = assay: Growth inhibition of human LOXIMVI cells after 48 hrs by sulforhodamine B assay; in short: as §2
M14 = assay: Growth inhibition of human M14 cells after 48 hrs by sulforhodamine B assay; settings: M14, 48 h; in short: as §2
RXF 393 = assay: Growth inhibition of human RXF393 cells after 48 hrs by sulforhodamine B assay; settings: RXF 393, 48 h; in short: as §2
UACC-62 = assay: Growth inhibition of human UACC62 cells after 48 hrs by sulforhodamine B assay; settings: UACC-62, 48 h; in short: as §1
A549 = assay: Growth inhibition of human A549 cells after 48 hrs by sulforhodamine B assay; settings: A549, 48 h; in short: as §2
HOP-92 = assay: Growth inhibition of human HOP92 cells after 48 hrs by sulforhodamine B assay; settings: HOP-92, 48 h; in short: as §2
SK-MEL-28 = assay: Growth inhibition of human SK-MEL-28 cells after 48 hrs by sulforhodamine B assay; settings: SK-MEL-28, 48 h; in short: as §2
[1] = Growth inhibition of human […] cells after 48 hrs by sulforhodamine B assay; in short: as §2
SK-MEL-2 = assay: Growth inhibition of human SK-MEL-2 cells after 48 hrs by sulforhodamine B assay; settings: SK-MEL-2, 48 h; in short: as §2
CCRF-CEM = assay: Growth inhibition of human CCRF-CEM cells after 48 hrs by sulforhodamine B assay; in short: as §2
HCT-15 = assay: Growth inhibition of human HCT15 cells after 48 hrs by sulforhodamine B assay; settings: HCT-15, 48 h; in short: as §2
SF-539 = assay: Growth inhibition of human SF539 cells after 48 hrs by sulforhodamine B assay; settings: SF-539, 48 h; in short: as §2
SW-620 = assay: Growth inhibition of human SW620 cells after 48 hrs by sulforhodamine B assay; settings: SW-620, 48 h; in short: as §1
ACHN = assay: Growth inhibition of human ACHN cells after 48 hrs by sulforhodamine B assay
[2] = read-out: pLC50 (the source's name) (converted)

COc1ccc(CNc2nc3cc(N)cc(N)c3nc2-c2ccccc2)cc1OC
GI50 (SNB-75): 16.2 µM
LC50 (SNB-75): 97.7 µM
TGI (SNB-75; read-out: pTGI (converted)): 39.8 µM
GI50 (NCI-H23): 17 µM
LC50 (50% net cell kill concentration) (NCI-H23): 91.2 µM
TGI (NCI-H23; read-out: pTGI (converted)): 39.8 µM
GI50 (K562): 6.03 µM
LC50 (K562): > 100 µM
TGI (K562; read-out: pTGI (converted)): > 100 µM
GI50 (NCI/ADR-RES): 17.8 µM
CC50 (NCI/ADR-RES; [2]): > 100 µM
TGI (NCI/ADR-RES; read-out: pTGI (converted)): 66.1 µM
GI50 (Malme-3M): 5.62 µM
CC50 (Malme-3M; [2]): 47.9 µM
TGI (Malme-3M; read-out: pTGI (converted)): 18.6 µM
GI50 (NCI-H226): 14.5 µM
LC50 (NCI-H226): 64.6 µM
TGI (NCI-H226; read-out: pTGI (converted)): 30.9 µM
GI50 (HL-60(TB)): 3.16 µM
LC50 (HL-60(TB)): > 100 µM
TGI (HL-60(TB); read-out: pTGI (converted)): 81.3 µM
GI50 (SR): 3.31 µM
LC50 (concentration giving 50% net cell death) (SR): > 100 µM
TGI (SR; read-out: pTGI (converted)): 18.2 µM
GI50 (DU-145): 0.46 µM
CC50 (DU-145; [2]): > 100 µM
TGI (DU-145; read-out: pTGI (converted)): 87.1 µM
GI50 (T47D): 4.47 µM
CC50 (T47D; [2]): > 100 µM
TGI (T47D; read-out: pTGI (converted)): > 100 µM
GI50 (HT-29): 1.86 µM
LC50 (HT-29): > 100 µM
TGI (HT-29; read-out: pTGI (converted)): 24.5 µM
GI50 (EKVX): 5.89 µM
LC50 (50% net cell kill) (EKVX): > 100 µM
TGI (EKVX; read-out: pTGI (converted)): 30.2 µM
GI50 (BT-549): 13.5 µM
CC50 (BT-549; [2]): 79.4 µM
TGI (BT-549; read-out: pTGI (converted)): 32.4 µM
GI50 (LOX IMVI): 3.09 µM
LC50 (LOX IMVI): > 100 µM
TGI (LOX IMVI; read-out: pTGI (converted)): 14.1 µM
GI50 (M14): 4.27 µM
CC50 (M14; [2]): 33.9 µM
TGI (M14; read-out: pTGI (converted)): 7.76 µM
GI50 (RXF 393): 19.1 µM
CC50 (RXF 393; [2]): > 100 µM
TGI (RXF 393; read-out: pTGI (converted)): > 100 µM
GI50 (UACC-62): 12.9 µM
CC50 (UACC-62; [2]): 53.7 µM
TGI (UACC-62; read-out: pTGI (converted)): 26.3 µM
GI50 (A549): 20.9 µM
LC50 (A549): > 100 µM
TGI (A549; read-out: pTGI (converted)): 50.1 µM
GI50 (HOP-92): 13.5 µM
LC50 (50% net cell death) (HOP-92): 66.1 µM
TGI (HOP-92; read-out: pTGI (converted)): 29.5 µM
GI50 (SK-MEL-28): 13.5 µM
CC50 (SK-MEL-28; [2]): 67.6 µM
TGI (SK-MEL-28; read-out: pTGI (converted)): 30.2 µM
GI50 [1]: 2.14 µM
LC50 [1]: > 100 µM
TGI ([1]; read-out: pTGI (converted)): 7.24 µM
GI50 (SK-MEL-2): 8.71 µM
CC50 (SK-MEL-2; [2]): > 100 µM
TGI (SK-MEL-2; read-out: pTGI (converted)): 30.2 µM
GI50 (CCRF-CEM): 3.47 µM
LC50 (CCRF-CEM): > 100 µM
TGI (CCRF-CEM; read-out: pTGI (converted)): 70.8 µM
GI50 (HCT-15): 30.2 µM
LC50 (HCT-15): > 100 µM
TGI (HCT-15; read-out: pTGI (converted)): > 100 µM
GI50 (SF-539): 20 µM
LC50 (SF-539): > 100 µM
TGI (SF-539; read-out: pTGI (converted)): 45.7 µM
GI50 (SW-620): 5.25 µM
CC50 (SW-620; [2]): > 100 µM
TGI (SW-620; read-out: pTGI (converted)): > 100 µM
GI50 (ACHN): 13.8 µM
CC50 (ACHN; [2]): 81.3 µM
TGI (ACHN; read-out: pTGI (converted)): 33.1 µM
